# Sampled rows, rich in hits. Any-hit rate of the full collection: about 3.7%.
# KCNK3 block = human KCNK3 channel inhibition, primary screen; CHO-KCNK3 thallium flux, FluxOR fluorescence; active compounds read low; actives 0.84% (n = 340,000); AID 602410; B-score at 10 µM;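 active means B-score under library mean minus 4 SD, starting fluorescence ratio at most library mean plus 5 SD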;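 further: more negative B-score means stronger inhibition of thallium flux through KCNK3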
# Target sequence (O14649 whole entry, looked up): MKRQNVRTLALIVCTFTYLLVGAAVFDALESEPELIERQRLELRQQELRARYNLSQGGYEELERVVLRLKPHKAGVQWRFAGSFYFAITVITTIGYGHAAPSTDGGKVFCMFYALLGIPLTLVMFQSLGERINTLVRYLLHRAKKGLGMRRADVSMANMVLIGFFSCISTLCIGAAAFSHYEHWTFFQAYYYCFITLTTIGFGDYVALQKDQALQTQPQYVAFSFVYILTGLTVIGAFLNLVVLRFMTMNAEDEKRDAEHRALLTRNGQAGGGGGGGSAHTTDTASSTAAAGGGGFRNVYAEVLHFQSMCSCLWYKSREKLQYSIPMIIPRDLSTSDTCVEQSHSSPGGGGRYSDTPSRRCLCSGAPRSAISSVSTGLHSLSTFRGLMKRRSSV
# KCNK9 inh = blocks the human KCNK9 two-pore domain potassium channel | B-score at 10 µM | actives 1.2% (n = 310,000) | AID 488922 | Q9NPC2 | HEK293 KCNK9, FluxOR thallium flux fluorescence; active compounds read low;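 active means ratio B-score over 3 SD below the library mean, with starting fluorescence within 5 SD of its mean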;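 further: negative B-score means less thallium flux so channel inhibition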
# hERG rescue = hERG (human) protection from proarrhythmic block; CHO-hERG, FluxOR thallium flux, dofetilide IC70 present; AID 1511; activation (rescue from dofetilide block), less the hit threshold, % at 10 µM; Q12809; actives 0.51% (n = 310,000);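 active means activation above the mean of controls blocked by dofetilide plus 5 SD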;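 further: thallium influx through hERG after potassium depolarization seen as dye fluorescence rise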
# KCNQ1 block = inhibitors of human KCNQ1 potassium channel | P51787 | actives 1.3% (n = 310,000) | CHO-K1 KCNQ1, FluxOR thallium flux fluorescence; active compounds read high | B-score at 10 µM;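 active means compounds whose thallium flux B-score, printed positive for inhibition, exceeds three library SD while starting fluorescence stays within three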;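 further: channel opened by potassium depolarization with thallium stimulus after 20 min compound exposure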
# Kir21 block = Kir2.1 (mouse) channel inhibition; HEK293-Kir2.1, FluxOR thallium flux fluorescence; active compounds read low; B-score at 10 µM; actives 0.85% (n = 310,000);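 active means fluorescence ratio B-score at or below minus 3 SD of library scores, with starting-brightness B-score within 2 SD, cut at about -4.2 in these data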;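 further: channel flux triggered by added potassium and thallium sulfate stimulus; B-score of peak minus minimum fluorescence over baseline after thallium stimulus; more negative B-score means stronger Kir2.1 block with less thallium influx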
# KCNQ1 act = human KCNQ1 channel potentiation or activation | P51787 | CHO-K1 KCNQ1, thallium flux FluxOR fluorescence; active compounds read high | B-score at 10 µM | actives 0.35% (n = 310,000) | AID 2648;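 active means fluorescence ratio B-score, a plate-corrected score, at least three library SD, with initial intensity B-score within 5 SD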
#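 Material: CHO-K1 cells stably expressing KCNQ1. Medium: assay buffer for compound exposure, DMSO matched across wells. Reagent: K+/Tl+ depolarizing stimulus. Compound dosing: single-concentration screen. Times: 37 °C overnight plating, 90-min dark dye load, 20-min compound pretreatment. Technique: FluxOR Tl+ flux fluorescence.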
# KCNK9 inh conf = human KCNK9 inhibitor confirmation; shares compounds with KCNK9 inh; HEK293 KCNK9 cells, FluxOR thallium flux fluorescence; inhibition, % at 10 µM; actives 43% (n = 4,900);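 active means thallium signal inhibited by more than 5 SD of the compound-free buffer control wells, on both duplicate plates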;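 further: 0% = assay buffer control wells without compound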
# Kir2-1 spec = tests whether KCNK9 modulators also affect mouse Kir2.1; shares compounds with KCNK9 inh; Kir2.1 cells, FluxOR thallium flux fluorescence; inhibition, % at 10 µM; actives 4% (n = 4,900);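 active means thallium signal drop more than 5 SD beyond the mean of the no-compound control wells, seen in both duplicate plates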;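 further: signal is fluorescence rise after thallium addition divided by baseline fluorescence; plate controls were assay buffer only for no effect and full block by chlorpromazine control for full effect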
# HEK293 Tl ctr = second counter-screen for KCNK9 modulators: effect in non-induced cells. inhibition, % at 10 µM. AID 492997. shares compounds with KCNK9 inh. non-induced KCNK9-HEK293, FluxOR thallium flux. actives 40% (n = 4,900);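 active means thallium signal drop beyond 5 SD of the untreated control mean, on both duplicate plates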;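 further: plate controls were buffer only IC0 wells for no effect and SID17386958 at its maximal inhibitory level for full effect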
# KCNK3 confirm = human KCNK3 channel inhibition, confirmation assay. CHO-KCNK3 thallium flux, FluxOR fluorescence; 0% buffer, 100% carvedilol maximal block. AID 651638. ratio percent of control, % at 10 µM. shares compounds with KCNK3 block. actives 99% (n = 2,400);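 active means ratio percent of control, averaged over triplicates, above buffer control mean plus 5 SD, cut at about 64% in these data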;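 further: ratio is the fluorescence rise from min to max over baseline after thallium stimulus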
# KCNK3 uninduced = counter-screen for KCNK3 inhibitors: effect in non-induced cells; shares compounds with KCNK3 block; non-induced KCNK3 parental cells, FluxOR thallium flux; active compounds read low; thallium flux ratio (lower = more inhibition) at 10 µM; actives 40% (n = 2,400);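 active means thallium flux ratio, averaged over three wells, more than 5 SD below the buffer control mean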;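 further: host cells are CHO cells without KCNK3 induction; ratio is peak minus trough fluorescence over baseline then normalized to buffer controls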
# An asterisk follows results filed as active; i = inactive; / = no result given.
SMILES,KCNK3 block,KCNK9 inh,hERG rescue,KCNQ1 block,Kir21 block,KCNQ1 act,KCNK9 inh conf,Kir2-1 spec,HEK293 Tl ctr,KCNK3 confirm,KCNK3 uninduced
CCC(=O)c1ccccc1OCCCN1CCC(Cc2ccccc2)CC1,-10*,i,-17,i,-5.4*,i,i,i,i,88*,0.13*
COC(=O)c1ccccc1NC(=O)N1CCc2ccc(NC(=O)c3ccccn3)cc2C1,i,-8.3*,-8,i,-0.85,i,42%*,i,26%*,134*,0.16*
CC1CC(C)CN(C(=O)c2ccc(S(=O)(=O)N3CC(C)CC(C)C3)cc2)C1 (configuration not stated),i,i,-6,i,-0.82,i,i,i,i,/,/
O=C(O)CN1C(=O)/C(=C\c2cccc(OCc3ccc(Cl)cc3Cl)c2)SC1=S,i,i,-2,i,-1.9,i,i,i,i,/,/
O=C(c1c(F)cccc1F)N(C1CCCCC1)C1CCCCC1,-12*,-12*,-6,i,-0.25,i,68%*,i,28%*,133*,0.12*
Cc1ccc(OCc2cc(C(=O)NC3CCCCC3)no2)cn1,i,i,-13,i,-0.16,i,/,/,/,/,/
CCCCOc1ccc2c(C)cc(=O)oc2c1OCCCC,-9.4*,-25*,-12,7*,0.71,i,76%*,i,36%*,119*,0.14*
O=C(O)CN1C(=O)/C(=C\c2cc(Br)ccc2OCc2ccccc2F)SC1=S,i,i,-9,i,2.2,i,i,i,i,/,/
Cc1cc(/C=C(\C#N)c2nc3ccccc3[nH]2)c(C)n1C,i,i,-6,i,0.6,i,/,/,/,/,/
CSC1=C(C#N)C(CC(C)C)C2=C(CCCC2=O)N1 (configuration not stated),i,i,-4,i,0.18,i,/,/,/,/,/
CC(C)N(C(=S)Nc1cccc(C(F)(F)F)c1)C(C)c1ccccn1 (configuration not stated),-11*,-17*,-11,12*,1.4,i,77%*,i,44%*,133*,0.12*
Cc1ccccc1N1CCN(C2CCCN(C(=O)c3cnsn3)C2)CC1 (configuration not stated),i,i,-10,i,1,i,i,i,i,/,/
COc1ccc(CC2(C)OC(c3ccc(Cl)cc3)=NN2C(C)=O)cc1 (configuration not stated),i,i,-17,i,0,i,i,i,i,/,/
O=C(Nc1cccc(-c2cn3cccnc3n2)c1)c1ccc(Br)o1,-9.6*,-8.7*,-13,i,-0.08,i,40%*,i,i,95*,i
COC(=O)[C@]1(C)N[C@H](c2ccc(-c3cccc(Cl)c3)cc2)[C@@H]2C(=O)N(C)C(=O)[C@@H]21,i,/,/,/,/,/,/,/,/,/,/
O=C(Nc1nc2c(s1)CCCC2)c1nn(Cc2ccccc2)c(=O)c2ccccc12,-9*,-14*,-7,i,0.5,i,72%*,i,i,101*,i
CCOc1cc(CNc2ccc3c(c2)OCCO3)cc(Br)c1OCC,i,i,-7,i,0.97,i,i,i,i,/,/
CC(C)CN(CC(C)C)C(=O)c1cccc(S(=O)(=O)N2CCc3ccccc32)c1,-9.7*,-8.8*,-3,i,-0.03,i,40%*,i,37%*,111*,i
COc1cccc(NC(=S)N(CCc2c(C)[nH]c3ccc(C)cc23)Cc2cccs2)c1,-11*,-14*,-3,i,-1.1,i,42%*,i,43%*,90*,0.14*
CCc1cc2c(N3CCN(c4ccccc4)CC3)ncnc2s1,-13*,i,-16,i,1,i,i,i,23%*,135*,0.15*
CCN(CC)S(=O)(=O)c1cc(NC(=O)C(C)N2CCc3ccccc32)ccc1C (configuration not stated),i,i,-14,i,1.9,i,/,/,/,/,/
c1ccc2cc(OCCOCCOc3ccc4ccccc4c3)ccc2c1,i,i,-12,i,-0.73,i,i,i,i,/,/
CC(C)Cc1ccc(/C=C/C(=O)N2CCCCC2)cc1,-13*,-9.8*,-9,i,2.2,i,74%*,i,39%*,114*,i
O=S(=O)(c1cc(Cl)ccc1Cl)N1CCN(Cc2ccc3c(c2)OCO3)CC1,-9.7*,i,-9,i,0.27,i,i,i,26%*,113*,0.16*
CC(C)N(Cc1nc(-c2ccc(Cl)cc2)no1)C(=O)CCC1CCCC1,-11*,-14*,-20,i,-0.02,i,66%*,i,42%*,118*,i
SMILES,KCNK3 block,KCNK9 inh,hERG rescue,KCNQ1 block,Kir21 block,KCNQ1 act,KCNK9 inh conf,Kir2-1 spec,HEK293 Tl ctr,KCNK3 confirm,KCNK3 uninduced
CCOC(CCn1c(SCc2ccc([N+](=O)[O-])cc2)nc2ccccc2c1=O)OCC,i,-15*,-6,i,1.3,i,74%*,i,38%*,117*,i
CCC(=O)N(CCC(c1ccco1)c1ccccc1OC)Cc1cccs1 (configuration not stated),-8.9*,-12*,-20,i,-2.9,i,56%*,i,34%*,130*,0.13*
COC(=O)C1=C(C)NC(C)=C(C(=O)OC)C1c1ccc(-c2cc(Cl)ccc2Cl)o1,-9.7*,-9.5*,-5,i,0,i,38%*,i,40%*,127*,i
O=C(Nc1cccc(NC(=O)c2cccs2)c1)c1ccc(Br)o1,-10*,-16*,-12,i,-0.41,i,62%*,i,i,99*,i
COCCn1cnc2c1c(=O)n(CC(=O)NC(=O)NC(C)(C)C)c(=O)n2Cc1ccccc1,i,i,-6,i,-0.09,i,/,/,/,/,/
OC(CNc1nc(C(F)(F)F)nc2ccccc12)c1ccccc1 (configuration not stated),-13*,-12*,-10,i,1.6,i,61%*,i,i,118*,i

# From PubChem
